Fewer inactive variants are shown than the library holds.
B1: tRNA (parent)
chain: GUUCCGUUGGCGUAAUGGUAACGCGUCUCCCUCCUAAGGAGAAGACUGCGGGUUCGAGUCCCGUACGGAACG

Variants of: B1
Assay: yeast fitness relative to wild type (ratio to wild type); higher = fitter; tRNA-Arg(CCU), competitive growth, 37 C, YPD
How it was run: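 Variants of the tRNA-Arg(CCU) gene, chemically synthesised with a 3% per-site mutation rate at 69 sites, were placed at the native genomic locus in Saccharomyces cerevisiae. The pooled strains were competed in YPD at 37°C for 24 hours in six parallel replicates. Gene amplicons from the start population and from each end population were read by 100-nucleotide paired-end sequencing. Darwinian fitness relative to wild type came from changes in genotype frequencies; genotypes needed ≥ 100 starting reads, and estimates < 0.5 were set to 0.5.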

Variant	yeast fitness
A36U C61G A65C	≤ 0.5
U8C C27U A42U	0.552
U32C	0.966
C4G C24U U35C C66U	0.559
C27G C30G A40G C49A	0.571
C4G C24U C33G G48A C49U	≤ 0.5
C11U C24U C34G A70G	≤ 0.5
C4A G17C G23C A57C	≤ 0.5
U16A C30G C34G A42U C66U	≤ 0.5
G9C A15U C60G C61G G68C	≤ 0.5
C11U A15U C27G	0.529
C5G C31U G52A	0.612
C11U C22U G44C	0.553
A15C C31U G63A	≤ 0.5
G18A U47A	0.824
C4U C24G C34A A45C G56A C61A A65C A69C A70G	0.597
C11G A36C C46G C60G	0.68
C29G G48A A65G C66U	≤ 0.5
C30A A42G U54A A57C	≤ 0.5
C33G A37G A43C G58C	0.547
U28C A43C C46A G48C	≤ 0.5
G25A C31U G38C C62U	0.697
U2C G51C	0.687
A36G A45C C55G G58C	0.689

Variant	yeast fitness
U3A C34U G56C	≤ 0.5
U28G A36G	0.712
G25A A40U	0.924
C11U A57U A69U	0.613
U13A G23A A36C G38A C60G C62G	0.557
C11A G52C	0.596
C5A A21G G23A G67C	0.591
G9C G10C A69G A70G	≤ 0.5
G10A C24U C27G	≤ 0.5
C4A G18A G25C	0.515
G48C A65C	0.989
A14U U35C C66G	≤ 0.5
U8C C46U	1.03
U13G U28G C61U	0.523
U3C A45C G67A	≤ 0.5
C4G U7G A43C	0.687
A20G C27G U47G C62U A65U	≤ 0.5
A21U C31G U32A	0.585
U19C U54A	0.559
G6A A15U G23A	0.525
C5G U7G C33G A70U	≤ 0.5
C30U A37C C49U C66U	≤ 0.5
G23C C31A C62A	0.527
G12A U13C C49G U59A	≤ 0.5

Variant	yeast fitness
U54C A57U	0.595
C11A U16C A21G	≤ 0.5
C49U A57U	0.632
A21C G23U	0.714
G10A C27U U28C C30A G48A G50A	0.985
U2A A40G A43U A45C A57G A65C	≤ 0.5
A21U C27G C30G	≤ 0.5
A21U C30U	0.646
G10C A65U	0.767
A14U C22G A70U	0.576
C4U G6A U8G C31U C49A G67A	≤ 0.5
A15G C24G U26A G52A	0.589
U2G C11G G38C G44A	≤ 0.5
A20G A45C A69U	0.729
C55A A69C	0.613
A37C A40C U53C	0.526
C4U C29A G52C C55G U59G	0.656
G12C C29A A45U G56A	≤ 0.5
U7A C30A	0.669
G23C C66G	≤ 0.5
G10A C24A C27A A45G	≤ 0.5
C11G A15C C30U U53A C61G	≤ 0.5
A14C A42U G44C	≤ 0.5
G44C C62U	0.902

Variant	yeast fitness
C5G C22G A45G A65U	≤ 0.5
A14G A57U A65U	≤ 0.5
C49U C62G	0.704
G10C G38A C61A	0.618
C31G C34U A40C G50A C55G C62A	≤ 0.5
U13C C31U A70C	0.756
C4A A15C A43G	≤ 0.5
G25C C30U A69C	0.606
U7C U28C G41A A42C G50C A70G	0.572
C4G G25C A45C C46A	0.619
C4A C30U G38C A42G	≤ 0.5
C24U G48A G63C	0.768
U13C G63C	0.742
A15G A21C C34U C61U	≤ 0.5
A37G U54C A65U	≤ 0.5
U2C C11U G12A A15G	≤ 0.5
C11U G58C	0.925
U7A U8A G41A A70U	≤ 0.5
C29U A69C	0.939
G9A A70G	1.06
C5U C31G A40G A45G C46G G48A C62U G63A	≤ 0.5
C5G A14C G18A A21G A36U A45U	≤ 0.5
G10A A42G G50C	≤ 0.5
C11G C33U G68C	≤ 0.5

Variant	yeast fitness
C11G C49A A57U U64A G67U	≤ 0.5
A20C A21U C31U C60U A65U	≤ 0.5
G39C G48C	0.688
C5G C24G G50A C60U A69U	≤ 0.5
G17A C31A U32A	0.62
C34U G48A C49G	0.563
C24U C55G A57C	≤ 0.5
C30A U53C	0.82
U3A C4G C62U A70C	0.754
G6A A43C C62A	0.551
U2G C33U G58C A70U	0.581
U8C U28A	0.901
G12C U19A	0.742
U13A U32A A37U	≤ 0.5
C4U U16A A37U C49U C61G A70G	≤ 0.5
G6A C30U G51C	≤ 0.5
U8A U32G A37G G63U A70U	≤ 0.5
C11G C29U A36C A42G	0.718
U7C C34U C66U	≤ 0.5
C4U C29U G63A	0.517
A15G C30U C31A A36C	≤ 0.5
U26G U59C	0.936
G48U C61A	≤ 0.5
C30U U59A A69C	≤ 0.5

Variant	yeast fitness
C22U C33U C34A G38C G52A	0.601
A14U G18C A70G	0.715
U2A U16G C66G G68C	≤ 0.5
A37U A42G	0.588
G10C C11A C49G C55A	≤ 0.5
U7G G9A C31G A36G	0.576
C46U G63A A69C	0.833
C33A A43G A45C C60A	0.564
C24G A43G	0.573
C5U C34U U35C A70C	≤ 0.5
G12C U13C U16A C29G G44C C49G A57C	≤ 0.5
A21G G50C	0.76
U8C A14G U32A	0.538
A45U A65G A70C	0.754
U7A A45C	0.737
C5G U7C C11G A40G A57U	0.542
A15C C31U U32C	0.5
C22U U28A C33G G58A C66U	≤ 0.5
C22A G23A A37G U54G	≤ 0.5
U35A A42C C46U C66U G67C	≤ 0.5
C27A G39C	0.616
C11G A15G U26G G44A	≤ 0.5
U8C C66U	0.892
G6A U35A G67C	≤ 0.5

Variant	yeast fitness
A20G G38A	0.912
C31A A37C	0.665
C5U C49A	0.78
A43G A69C	0.935
G6C G9C U32A G38C U47A	≤ 0.5
G9A A37G	0.795
C31U C34G C49U G52A A69U	≤ 0.5
C5A A20C C22A C24U C31U G67A	≤ 0.5
U2A C31G	0.864
C4G C5U U47A C55U A57C	≤ 0.5
U19C A36C G41C	≤ 0.5
C5G C31A A36C A43C C55G	1.06
C11U G67A A69U	0.652
C11G A20G U32A	≤ 0.5
U2A G9A U13A C24A	≤ 0.5
G39C A43C A45G	≤ 0.5
G44A G58A	0.955
C33A G58C C62G U64G	≤ 0.5
U47C G48C A65C	0.619
A14G U16A U47C	0.812
A15G C24U C29U C30G U35G	0.737
A20G C22G	0.952
U13A C62G A69G	0.571

From the RNAGym collection of RNA variant scans (doi:10.1126/science.aae0568)
